Beta2AR agonist: agonists of human beta-2 adrenergic receptor inducing internalization; response, % (concentration not given with the values); hit rate 0.43% among 340,000; P07550; Am2.2-beta2AR cells, FAP receptor internalization, flow cytometry;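 active = response above a set limit, near 3 SD of response in nonfluorescent compounds, cut at about 42% in these data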
Target sequence (P07550 whole entry, looked up): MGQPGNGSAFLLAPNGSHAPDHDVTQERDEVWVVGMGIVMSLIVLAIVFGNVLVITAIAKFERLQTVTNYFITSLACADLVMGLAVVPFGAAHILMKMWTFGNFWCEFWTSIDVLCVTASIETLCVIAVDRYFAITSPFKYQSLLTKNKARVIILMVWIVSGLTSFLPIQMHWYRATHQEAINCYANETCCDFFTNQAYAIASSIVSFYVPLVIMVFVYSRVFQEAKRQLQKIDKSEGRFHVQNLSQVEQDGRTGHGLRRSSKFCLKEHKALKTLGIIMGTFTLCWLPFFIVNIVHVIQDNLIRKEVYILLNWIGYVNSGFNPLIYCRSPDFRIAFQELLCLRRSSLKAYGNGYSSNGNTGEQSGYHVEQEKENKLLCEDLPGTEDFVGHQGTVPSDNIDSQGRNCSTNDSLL
MEKK2 WT-MEK5: raises or lowers MEK5 binding to wildtype human MEKK2 PB1 domain | AID 1531 | bead flow cytometry, Alexa488-MEK5 binding to MEKK2 WT; actives lie on both sides | hit rate 1.1% among 290,000 | binding response (% of control), % at 10 µM; in the data active = binding response below about 67% or above about 130%
MEKK3 PB1 HTS: modulators (inhibitors or enhancers) of MEK5 binding to human MEKK3 PB1 domain. bead-based flow cytometry, Alexa488-MEK5 binding to MEKK3; actives lie on both sides; 0 = blocked by unlabeled MEK5, 100 = vehicle. hit rate 1.4% among 290,000. Q99759. binding response (% of control), % at 10 µM;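 active = binding response more than 3 SD above or below the average of its plate-row segment, actives on both sides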;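 also: Alexa488 bead fluorescence after subtracting the streptavidin-only scavenger bead signal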
ATG4B inh: inhibitors of human ATG4B cysteine protease; ATG4B cleavage of LC3-PLA2, NBD-HPC fluorescence, 1 h; inhibition, % at 8.33 µM; Q9Y4P1; hit rate 0.51% among 340,000; in the data active = inhibition above about 40%
MEKK2 mut-MEK5: signal of MEK5 binding to mutant human MEKK2 PB1 domain | bead flow cytometry, Alexa488-MEK5 binding to MEKK2 mutant | percent response, % at 10 µM | hit rate 0.35% among 290,000 | AID 1530; in the data active = percent response above about 24%, passing the limit was not always enough
Dynein cargo inh: dynein cargo transport inhibition; 3617.4 mouse cells, GR-EGFP nuclear translocation imaging; test concentration mostly 20 µM; stimulated with dexamethasone, 1 µM; stronger effect = lower value; z-score, hits read low; hit rate 0.47% among 220,000; AID 1381;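 active = plate z-score of nuclear minus cytoplasmic receptor signal below a set negative limit, without overly bright fluorescence or cell loss, cut at about -3.5 in these data, passing the limit was not always enough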;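 also: z-score of nuclear minus cytoplasmic ring GR-EGFP intensity difference per well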
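Buffer or medium – tet-free medium with charcoal-stripped serum · Signal – automated 10x imaging of fixed Hoechst-stained cells · Also added – dexamethasone agonist, 1.0 µM final, for 30 min · Incubation – induction 48 h, compound 1 h, agonist 30 min · Read-out – GR-EGFP nuclear translocation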
MEKK2wt confirm: raises or lowers MEK5 binding to wildtype human MEKK2, retest | shares compounds with MEKK3 PB1 HTS | bead flow cytometry, Alexa488-MEK5 binding to MEKK2 WT; actives lie on both sides | binding response (% of control), % at 10 µM | hit rate 2.4% among 5,900; in the data active = binding response below about 16% or above about 210%; inactive = in between
MEKK2mut-MEK5: signal of MEK5 binding to mutant human MEKK2, retest. shares compounds with MEKK3 PB1 HTS. bead flow cytometry, Alexa488-MEK5 binding to MEKK2 mutant. percent response, % at 10 µM. hit rate 2% among 5,900; in the data active = percent response mostly above about 71%, no sharp cut-off; inactive = mostly below about 38%;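 also: higher means compound restores mutant binding toward wildtype level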
MEKK3-MEK5 inh: MEKK3-MEK5 PB1 inhibition, single concentration confirmation; shares compounds with MEKK3 PB1 HTS; bead flow cytometry, Alexa488-MEK5 binding to MEKK3; stronger effect = lower value; binding response (% of control), % at 10 µM; hit rate 1.8% among 5,900;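 active = binding response below 72% of control, or above a set upper limit, though filed actives all read lower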;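 also: 100% = DMSO only wells and 0% = binding blocked by excess unlabeled MEK5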
* hit, by the source's call; . = not tested or not shown; [ ] = another dose, or the depositor's remark. Rows were chosen to be rich in hits. Some 2.9% of all compounds tested hit in one or more screens of this group.

SMILES	Beta2AR agonist	MEKK2 WT-MEK5	MEKK3 PB1 HTS	ATG4B inh	MEKK2 mut-MEK5	Dynein cargo inh	MEKK2wt confirm	MEKK2mut-MEK5	MEKK3-MEK5 inh
CCC(=O)c1ccccc1OCCCN1CCC(Cc2ccccc2)CC1	0	133	106	26	7	.	.	.	.
Cn1nc(-c2ccc(Cl)cc2)c2cc(C(=O)NCCN3CCOCC3)sc21	-5	136*	113	-14	9	-0.67	127	14	109
Cc1nc(Nc2nc(CSc3ccc(Cl)cc3)cc(=O)[nH]2)nc2ccccc12	-12	104	132*	-5	0	-0.13	104	2	105
O=C(CNC(=S)NC(=O)c1ccccc1)c1ccccc1	-9	96	96	13	-2	-0.39	.	.	.
O=C(Nc1ccc(Cl)cn1)c1ccc2c(Cl)c3c(nc2c1)CCC3	-3	47*[inhibitor]	40*[inhibitor]	11	-13	0.74	79	-19	70*
O=C(CN1CCN(C/C=C/c2ccccc2)CC1)NC(=O)NC1CCCCC1	-2	95	90	-17	-4	1	.	.	.
Cc1ccc(/C=N/NC(=O)CCCOc2ccc(Cl)cc2Cl)cc1	-9	101	137*	3	-1	0.4	98	-6	98
CC[C@H](C)[C@@H](CN[C@H](CCCCNC)CNC)NCC1CCCC1	1	141*	104	-2	8	.	114	8	106
CCN(CC)S(=O)(=O)c1cccc(-c2nnc(SCC(=O)NC)n2N)c1	-4	7.0*[inhibitor]	6.0*[inhibitor]	-6	-17	0.012	114	10	107
O=CNc1ccc2c3c(cccc13)-c1ccccc1-2	-30	.	.	-2	.	.	.	.	.
CS(=O)(=O)N(CC(=O)NCc1ccc2c(c1)OCO2)C1CCCCC1	-2	117	136*	-8	1	0.7	105	1	106
CCCCCCCNC(=O)C1(CC2CC(c3ccc(Cl)cc3)=NO2)CCNCC1 (stereo unspecified)	40	158*	106	-4	11	.	150	22	105
CCOc1ccc(C(=O)NCC(c2cccs2)N(C)C)cc1OCC (stereo unspecified)	6	94	70*[inhibitor]	-3	-2	0.15	100	5	103
O=C(COc1ccc(Cl)cc1Cl)Nc1ccccc1F	-3	.	.	-3	.	.	.	.	.
CN(C)c1nc(NCc2ccccc2)nc(N/N=C/c2cccc(Br)c2)n1	-1	139*	108	34	15	-0.45	125	13	106
COc1ccc(C(=O)NC(C)(C)C)cc1S(=O)(=O)N1CCCC1	-1	96	99	2	1	-1.1	.	.	.
Nc1ccc(C23CC4CC(CC(C4)C2)C3)cc1	3	53	41*[inhibitor]	3	-16	-0.5	96	-3	100
COc1cccc(NC(=O)N2CCN(c3nnnn3-c3ccccc3)CC2)c1	1	103	98	7	-5	1.1	.	.	.
O=C(O)C1=C[C@H](c2csc3ccccc23)C[C@H](OCc2ccc(CO)cc2)O1	-2	104	66*[inhibitor]	-4	-3	0.76	95	-4	98
CCOC(=O)c1c(C)n(-c2ccc(C)cc2)c2ccc(O)c(CN(C)C)c12	9	138*	113	6	30	-1	118	8	103
O=C(O)Cc1ccc(C(=O)c2ccc(Cl)cc2)s1	4	106	103	-8	2	0.33	.	.	.
O=C(Nc1ccccc1C(=O)Nc1ccc(Cl)cc1)c1cccnc1	-6	104	97	-8	2	.	.	.	.
Cc1ccc(C(C(=O)NC2CCCCC2)N(C(=O)Cc2c[nH]c3ccccc23)c2ccccc2C)o1 (stereo unspecified)	4	105	128*	-2	1	1.2	102	1	101
O=S(=O)(c1ccc(F)cc1)n1ccc(-c2cccc(OCc3c(F)cccc3Cl)c2)n1	-1	2.0*[inhibitor]	2.0*[inhibitor]	-7	-17	-0.09	95	-8	97
COCCC(=O)N1CCC(n2nccc2NC(=O)CCc2ccccc2)CC1	4	106	97	3	5	.	.	.	.
SMILES	Beta2AR agonist	MEKK2 WT-MEK5	MEKK3 PB1 HTS	ATG4B inh	MEKK2 mut-MEK5	Dynein cargo inh	MEKK2wt confirm	MEKK2mut-MEK5	MEKK3-MEK5 inh
O=C(NCc1ccccn1)Nc1cccc(F)c1	4	109	102	-6	8	.	.	.	.
C#CCOCCOCCOCCNc1nc(N2CCN(C(=O)[C@H]([C@@H](C)CC)n3cc([C@@H](N)CO)nn3)CC2)nc(N2CCN(C(=O)[C@H]([C@@H](C)CC)n3cc([C@@H](N)CC(C)C)nn3)CC2)n1	17	139*	112	-6	27	0.099	115	6	101
COC(=O)C1=C(C)N(Cc2ccccc2)C(=NCc2ccccc2)N[C@H]1c1cccc(F)c1	28	137*	109	-3	35*	.	132	27	106
Cc1ccc(Cn2c(=N)n(CC(O)COc3ccccc3)c3ccccc32)cc1 (stereo unspecified)	34	134*	109	-3	13	-0.66	131	17	105
CCOC(=O)c1c(NC(=O)c2ccc(C)cc2)sc2c1CC(C)(C)NC2(C)C	.	138*	107	.	30	0.065	119	11	109
COc1cc(OC)cc(-c2c(C#Cc3ccsc3)c3cc(-c4cccc5[nH]ccc45)ccc3n2C)c1	3	.	.	-5	.	.	.	.	.
NC(=O)NC(=O)Nc1ccccc1Cl	1	125	130*	-5	7	0.76	101	-3	95
Cn1c(CNc2ccc(Cl)cc2)nc2ccccc21	3	105	106	-2	10	-0.77	.	.	.
COc1ccc(/C=N/n2c(SC)nnc(C(C)(C)C)c2=O)c(OC)c1	-7	104	105	0	10	2	.	.	.
CCC(CC)NC(=O)CON=C1c2ccccc2-c2ccccc21	-1	107	146*	-15	0	0.086	99	-2	102

Screening data (PubChem)
